Laboratory results reported in the M2OR odorant receptor database.

How the values were obtained:
Conditions in all cases: stereoisomer not certain
UniProt A2ATE5 = target: T1, UniProt A2ATE5
T1 sequence (whole entry): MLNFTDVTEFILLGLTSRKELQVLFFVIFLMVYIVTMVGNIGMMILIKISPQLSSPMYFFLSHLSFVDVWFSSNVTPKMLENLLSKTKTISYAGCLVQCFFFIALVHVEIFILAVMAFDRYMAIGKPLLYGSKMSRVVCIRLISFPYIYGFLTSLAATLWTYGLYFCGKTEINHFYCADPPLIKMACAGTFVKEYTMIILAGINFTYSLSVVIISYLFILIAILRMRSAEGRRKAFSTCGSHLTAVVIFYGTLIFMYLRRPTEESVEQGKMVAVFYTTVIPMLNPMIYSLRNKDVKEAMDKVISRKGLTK
How it was run: (§1)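 Each receptor–molecule pair is labelled responsive or non-responsive (inactive) according to whether the original authors judged the measured signal statistically different from baseline. The data were taken from the main text and supplementary material of published papers and checked for typos and inconsistencies. Assay methods differed by source, with transient luciferase assays in mammalian cell lines being common.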

UniProt A2AVB0 = target: T2, UniProt A2AVB0
T2 sequence (whole entry): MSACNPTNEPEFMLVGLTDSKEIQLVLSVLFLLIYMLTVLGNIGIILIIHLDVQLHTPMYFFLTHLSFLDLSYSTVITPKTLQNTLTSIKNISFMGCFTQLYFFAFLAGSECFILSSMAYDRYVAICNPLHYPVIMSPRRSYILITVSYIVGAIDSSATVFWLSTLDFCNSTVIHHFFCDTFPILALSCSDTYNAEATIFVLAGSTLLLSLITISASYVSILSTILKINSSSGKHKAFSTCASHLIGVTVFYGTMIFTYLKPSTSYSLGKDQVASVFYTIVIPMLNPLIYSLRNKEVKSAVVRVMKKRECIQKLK
How it was run: as §1

UniProt E9PVX1 = target: T3, UniProt E9PVX1
T3 sequence (whole entry): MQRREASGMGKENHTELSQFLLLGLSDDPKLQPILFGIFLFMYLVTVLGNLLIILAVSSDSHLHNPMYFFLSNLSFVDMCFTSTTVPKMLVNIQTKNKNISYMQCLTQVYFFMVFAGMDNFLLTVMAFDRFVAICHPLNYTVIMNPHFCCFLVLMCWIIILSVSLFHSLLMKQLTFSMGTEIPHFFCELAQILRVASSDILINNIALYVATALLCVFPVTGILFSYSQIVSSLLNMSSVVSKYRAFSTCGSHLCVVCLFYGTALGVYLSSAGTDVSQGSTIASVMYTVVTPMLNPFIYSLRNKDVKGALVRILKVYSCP
How it was run: as §1

UniProt E9PZ66 = target: T4, UniProt E9PZ66
T4 sequence (whole entry): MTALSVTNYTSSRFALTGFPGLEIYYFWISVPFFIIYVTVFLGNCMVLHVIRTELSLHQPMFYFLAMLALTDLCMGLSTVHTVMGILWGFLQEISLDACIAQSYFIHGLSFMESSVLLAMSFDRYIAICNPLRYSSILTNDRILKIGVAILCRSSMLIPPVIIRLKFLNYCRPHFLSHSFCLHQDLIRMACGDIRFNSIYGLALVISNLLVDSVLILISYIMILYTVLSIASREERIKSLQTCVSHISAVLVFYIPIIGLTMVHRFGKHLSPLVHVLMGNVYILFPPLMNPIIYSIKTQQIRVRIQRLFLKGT
How it was run: as §1

UniProt E9Q4X7 = target: T5, UniProt E9Q4X7
T5 sequence (whole entry): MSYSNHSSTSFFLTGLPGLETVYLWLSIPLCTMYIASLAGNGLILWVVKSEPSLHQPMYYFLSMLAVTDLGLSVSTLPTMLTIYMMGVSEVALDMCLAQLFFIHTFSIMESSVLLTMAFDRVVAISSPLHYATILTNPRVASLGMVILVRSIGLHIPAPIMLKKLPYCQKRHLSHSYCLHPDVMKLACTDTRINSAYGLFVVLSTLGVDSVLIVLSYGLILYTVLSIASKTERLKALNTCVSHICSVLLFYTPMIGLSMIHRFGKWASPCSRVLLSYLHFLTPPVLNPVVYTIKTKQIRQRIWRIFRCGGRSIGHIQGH
How it was run: as §1

UniProt E9Q546 = target: T6, UniProt E9Q546
T6 sequence (whole entry): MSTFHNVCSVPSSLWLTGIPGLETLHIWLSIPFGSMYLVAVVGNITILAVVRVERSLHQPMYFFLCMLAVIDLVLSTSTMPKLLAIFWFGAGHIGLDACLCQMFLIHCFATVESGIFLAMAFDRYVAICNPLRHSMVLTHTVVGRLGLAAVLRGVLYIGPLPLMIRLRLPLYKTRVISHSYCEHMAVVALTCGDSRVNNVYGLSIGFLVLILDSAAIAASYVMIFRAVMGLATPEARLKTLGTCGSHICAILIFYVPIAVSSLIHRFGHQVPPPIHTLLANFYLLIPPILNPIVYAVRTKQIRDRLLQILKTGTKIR
How it was run: as §1

UniProt E9Q6Z7 = target: T7, UniProt E9Q6Z7
T7 sequence (whole entry): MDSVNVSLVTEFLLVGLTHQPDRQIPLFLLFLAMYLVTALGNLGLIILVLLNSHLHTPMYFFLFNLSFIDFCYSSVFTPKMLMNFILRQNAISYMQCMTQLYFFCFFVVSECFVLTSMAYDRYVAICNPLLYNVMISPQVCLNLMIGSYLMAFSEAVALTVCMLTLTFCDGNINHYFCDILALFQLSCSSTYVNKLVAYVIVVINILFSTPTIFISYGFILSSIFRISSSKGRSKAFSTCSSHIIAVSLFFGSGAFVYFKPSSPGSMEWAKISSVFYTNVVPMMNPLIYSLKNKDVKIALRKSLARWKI
How it was run: as §1

Measured: odorant receptor agonist call;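 further: active if original authors judged signal statistically different from baseline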

CC(=O)OCc1ccc2c(c1)OCO2
inactive: UniProt A2ATE5 | UniProt A2AVB0 | UniProt E9PVX1 | UniProt E9PZ66 | UniProt E9Q4X7 | UniProt E9Q546 | UniProt E9Q6Z7

C1CCOCC1
inactive: UniProt A2ATE5 | UniProt A2AVB0 | UniProt E9PVX1 | UniProt E9PZ66 | UniProt E9Q4X7 | UniProt E9Q546 | UniProt E9Q6Z7

CC=Cc1ccc(OC)cc1
inactive: UniProt A2ATE5 | UniProt A2AVB0 | UniProt E9PVX1 | UniProt E9PZ66 | UniProt E9Q4X7 | UniProt E9Q546 | UniProt E9Q6Z7

C=C(CC)CCCC(C)(C)O
inactive: UniProt A2ATE5 | UniProt A2AVB0 | UniProt E9PVX1 | UniProt E9PZ66 | UniProt E9Q4X7 | UniProt E9Q546 | UniProt E9Q6Z7

CC=CC(=O)C1=C(C)CCCC1(C)C
inactive: UniProt A2ATE5 | UniProt A2AVB0 | UniProt E9PVX1 | UniProt E9PZ66 | UniProt E9Q4X7 | UniProt E9Q546 | UniProt E9Q6Z7

CC(C)CCN
inactive: UniProt A2ATE5 | UniProt A2AVB0 | UniProt E9PVX1 | UniProt E9PZ66 | UniProt E9Q4X7 | UniProt E9Q546 | UniProt E9Q6Z7

CCCCCCC=CC=O
inactive: UniProt A2ATE5 | UniProt A2AVB0 | UniProt E9PVX1 | UniProt E9PZ66 | UniProt E9Q4X7 | UniProt E9Q546 | UniProt E9Q6Z7

CCCC(C)C(=O)OCC (stereo unspecified)
inactive: UniProt A2ATE5 | UniProt A2AVB0 | UniProt E9PVX1 | UniProt E9PZ66 | UniProt E9Q4X7 | UniProt E9Q546 | UniProt E9Q6Z7

CCc1ccccc1O
inactive: UniProt A2ATE5 | UniProt A2AVB0 | UniProt E9PVX1 | UniProt E9PZ66 | UniProt E9Q4X7 | UniProt E9Q546 | UniProt E9Q6Z7

CCCCCCCCCC=CC=O
inactive: UniProt A2ATE5 | UniProt A2AVB0 | UniProt E9PVX1 | UniProt E9PZ66 | UniProt E9Q4X7 | UniProt E9Q546 | UniProt E9Q6Z7

CCCCCC(C=O)=Cc1ccccc1
inactive: UniProt A2ATE5 | UniProt A2AVB0 | UniProt E9PVX1 | UniProt E9PZ66 | UniProt E9Q4X7 | UniProt E9Q546 | UniProt E9Q6Z7

CC(C)=CCCC(C)=CCOC(=O)C(C)C
inactive: UniProt A2ATE5 | UniProt A2AVB0 | UniProt E9PVX1 | UniProt E9PZ66 | UniProt E9Q4X7 | UniProt E9Q546 | UniProt E9Q6Z7

O=C(O)CCCCCCCCC(=O)O
inactive: UniProt A2ATE5 | UniProt A2AVB0 | UniProt E9PVX1 | UniProt E9PZ66 | UniProt E9Q4X7 | UniProt E9Q546 | UniProt E9Q6Z7

CC(=O)OC1(C)CCC23CC1C(C)(C)C2CCC3C (stereo unspecified)
inactive: UniProt A2ATE5 | UniProt A2AVB0 | UniProt E9PVX1 | UniProt E9PZ66 | UniProt E9Q4X7 | UniProt E9Q546 | UniProt E9Q6Z7

O=C([O-])CCCCCCC(=O)[O-].[H+].[H+]
inactive: UniProt A2ATE5 | UniProt A2AVB0 | UniProt E9PVX1 | UniProt E9PZ66 | UniProt E9Q4X7 | UniProt E9Q546 | UniProt E9Q6Z7

Cc1ccc(C(C)C)cc1
inactive: UniProt A2ATE5 | UniProt A2AVB0 | UniProt E9PVX1 | UniProt E9PZ66 | UniProt E9Q4X7 | UniProt E9Q546 | UniProt E9Q6Z7

CC(C)CS
inactive: UniProt A2ATE5 | UniProt A2AVB0 | UniProt E9PVX1 | UniProt E9PZ66 | UniProt E9Q4X7 | UniProt E9Q546 | UniProt E9Q6Z7

CCOC(=O)C(C)CC (stereo unspecified)
inactive: UniProt A2ATE5 | UniProt A2AVB0 | UniProt E9PVX1 | UniProt E9PZ66 | UniProt E9Q4X7 | UniProt E9Q546 | UniProt E9Q6Z7
